Data: ChEMBL document CHEMBL4680134, “Structural optimization of natural product nordihydroguaretic acid to discover novel analogues as AcrB inhibitors” (Eur J Med Chem, 2020)
Values after ≈ are worked out from the molar mass of the structure shown. Active and inactive are the calls of the source. The calls are words filed in the database; no cut-off is given here.

How the values were obtained:
[1] = target: T1, Multidrug efflux pump subunit AcrB (Escherichia coli (strain K12)) (UniProt P31224); test: Inhibition of AcrB in Escherichia coli BW25113 assessed as potentiation of rifampicin induced antibacterial activity by measuring rifampicin MIC at 256 ug/ml measured after 18 hrs by checkerboard titration method (reference value: 16 ug/ml); details: dose 256.0 µg/ml
T1 sequence (whole entry): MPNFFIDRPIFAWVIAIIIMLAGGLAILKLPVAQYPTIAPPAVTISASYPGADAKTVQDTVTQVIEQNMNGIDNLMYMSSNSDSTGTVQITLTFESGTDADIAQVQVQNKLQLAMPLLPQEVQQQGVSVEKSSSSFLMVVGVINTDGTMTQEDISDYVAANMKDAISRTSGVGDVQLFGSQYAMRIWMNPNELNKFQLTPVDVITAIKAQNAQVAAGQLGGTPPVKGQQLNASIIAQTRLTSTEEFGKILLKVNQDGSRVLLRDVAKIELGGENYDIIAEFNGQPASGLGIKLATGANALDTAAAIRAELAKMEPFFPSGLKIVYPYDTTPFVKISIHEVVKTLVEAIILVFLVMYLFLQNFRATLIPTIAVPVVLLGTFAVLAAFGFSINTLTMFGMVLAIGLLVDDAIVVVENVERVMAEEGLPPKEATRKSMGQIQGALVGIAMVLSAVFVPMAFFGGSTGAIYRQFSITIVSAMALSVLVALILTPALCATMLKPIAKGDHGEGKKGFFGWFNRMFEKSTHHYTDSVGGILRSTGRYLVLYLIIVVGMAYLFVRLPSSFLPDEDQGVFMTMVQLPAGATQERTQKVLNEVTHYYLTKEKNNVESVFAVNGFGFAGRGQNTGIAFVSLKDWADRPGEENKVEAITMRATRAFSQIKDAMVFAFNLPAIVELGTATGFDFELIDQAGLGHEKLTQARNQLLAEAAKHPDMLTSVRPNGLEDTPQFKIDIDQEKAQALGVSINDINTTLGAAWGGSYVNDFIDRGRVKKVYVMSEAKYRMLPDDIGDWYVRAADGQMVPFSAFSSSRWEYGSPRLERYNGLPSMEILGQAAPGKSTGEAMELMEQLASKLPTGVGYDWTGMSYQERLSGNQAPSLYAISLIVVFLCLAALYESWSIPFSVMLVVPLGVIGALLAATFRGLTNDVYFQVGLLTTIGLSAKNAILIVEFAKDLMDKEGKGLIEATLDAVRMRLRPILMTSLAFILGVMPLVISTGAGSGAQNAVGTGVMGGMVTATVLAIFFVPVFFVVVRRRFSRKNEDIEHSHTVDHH

Cell membrane [2] = test: Induction of outer membrane permeabilization in wild type Escherichia coli BW25113 assessed as increase in nitrocefin hydrolysis at 256 ug/ml by spectrophotometry analysis; details: dose 256 µg/ml
In short: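 Outer-membrane permeability: intact E. coli treated with 10 µM CCCP to block nitrocefin efflux, then exposed to compound. Nitrocefin hydrolysis by periplasmic β-lactamase followed as increasing absorbance at 490 nm over time. Polymyxin B as permeabilizer control, untreated cells as baseline. Duplicate experiments on different days.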

[3] = target: T1, Multidrug efflux pump subunit AcrB (Escherichia coli (strain K12)); test: Inhibition of AcrB in Escherichia coli BW25113 assessed as potentiation of erythromycin induced antibacterial activity by measuring fold change in erythromycin MIC at 128 ug/ml measured after 18 hrs by checkerboard titration method relative to erythromycin alone; details: dose 128.0 µg/ml
[4] = target: T1, Multidrug efflux pump subunit AcrB (Escherichia coli (strain K12)); test: Inhibition of AcrB in Escherichia coli BW25113 assessed as potentiation of rifampicin induced antibacterial activity by measuring rifampicin MIC at 8 ug/ml measured after 18 hrs by checkerboard titration method (reference value: 16 ug/ml); details: dose 8.0 µg/ml
[5] = target: T1, Multidrug efflux pump subunit AcrB (Escherichia coli (strain K12)); test: Inhibition of AcrB in Escherichia coli BW25113 assessed as potentiation of erythromycin induced antibacterial activity by measuring erythromycin MIC at 8 ug/ml measured after 18 hrs by checkerboard titration method (reference value: 64 ug/ml); details: dose 8.0 µg/ml
[6] = target: T1, Multidrug efflux pump subunit AcrB (Escherichia coli (strain K12)); test: Inhibition of AcrB in Escherichia coli BW25113 assessed as potentiation of chloramphenicol induced antibacterial activity by measuring fold change in chloramphenicol MIC at 128 ug/ml measured after 18 hrs by checkerboard titration method relative to chloramphenicol alone; details: dose 128.0 µg/ml
[7] = target: T1, Multidrug efflux pump subunit AcrB (Escherichia coli (strain K12)); test: Inhibition of AcrB in Escherichia coli BW25113 assessed as potentiation of levofloxacin induced antibacterial activity by measuring levofloxacin MIC at 8 ug/ml measured after 18 hrs by checkerboard titration method (reference value: 0.06 ug/ml); details: dose 8.0 µg/ml
Cell membrane [8] = test: Induction of inner membrane permeabilization in CCCP treated wild type Escherichia coli BW25113 at 64 ug/ml measured after 10 mins by Di0C2(3) probe based fluorimetric method; details: escherichia coli bw25113, 10 min, dose 64 µg/ml
In short: (§1)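 Cells left untreated or exposed to compound at 8-256 µg/mL for 10 min, then DiOC2(3) added and fluorescence followed to plateau. Cells re-energized with 0.5% glucose; membrane potential build-up read as fluorescence rise to plateau, then dissipated with CCCP.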

[9] = target: T1, Multidrug efflux pump subunit AcrB (Escherichia coli (strain K12)); test: Inhibition of AcrB in Escherichia coli BW25113 assessed as reduction in glucose-induced nile red efflux at 100 to 200 uM preincubated for 15 mins followed by nile red addition and incubated for 3 hrs in shaker in presence of CCCP by fluorimetric analysis; details: dose 100-200 µM, time 195.0 min
In short: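 Whole-cell efflux: wild-type and ΔAcrB cells preloaded with Nile Red, with or without compound, before fluorescence readings. Efflux triggered at 100 s with 0.2% glucose and followed by fluorometry. The ΔAcrB strain marks maximal accumulation. Triplicate experiments with different cell batches.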

[10] = Growth inhibition of Escherichia coli harboring AcrB deletion mutant at higher concentration after 18 hrs by broth microdilution assay
In short: (§2)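 MIC determined by 96-well broth microdilution in E. coli BW25113 expressing AcrB ((+)AcrB) and an isogenic acrB-deleted strain ((-)AcrB). Used to set the compound concentrations for synergy testing that produce no direct antibacterial effect.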

Cell membrane [11] = test: Induction of inner membrane permeabilization in CCCP treated wild type Escherichia coli BW25113 at 128 ug/ml measured after 10 mins by Di0C2(3) probe based fluorimetric method; details: escherichia coli bw25113, 10 min, dose 128 µg/ml; in short: as §1
[12] = target: T1, Multidrug efflux pump subunit AcrB (Escherichia coli (strain K12)); test: Inhibition of AcrB in Escherichia coli BW25113 assessed as potentiation of levofloxacin induced antibacterial activity by measuring fold change in levofloxacin MIC at 32 ug/ml measured after 18 hrs by checkerboard titration method relative to levofloxacin alone; details: dose 32.0 µg/ml
Cell membrane [13] = test: Induction of inner membrane permeabilization in CCCP treated wild type Escherichia coli BW25113 at 16 ug/ml measured after 10 mins by Di0C2(3) probe based fluorimetric method; details: escherichia coli bw25113, 10 min, dose 16 µg/ml; in short: as §1
[14] = Growth inhibition of Escherichia coli BW25113 expressing AcrB after 18 hrs by broth microdilution assay; in short: as §2
[15] = target: T1, Multidrug efflux pump subunit AcrB (Escherichia coli (strain K12)); test: Inhibition of AcrB in Escherichia coli BW25113 assessed as potentiation of tetraphenylphosphonium induced antibacterial activity by measuring fold change in tetraphenylphosphonium MIC at 128 ug/ml measured after 18 hrs by checkerboard titration method relative to tetraphenylphosphonium alone; details: dose 128.0 µg/ml

Structure (SMILES): C[C@H](Cc1ccc(O)c(O)c1)[C@@H](C)Cc1ccc(O)c(O)c1 [MASOPROCOL]
- MIC [1]: 16 µg/mL
- Activity (Cell membrane [2]): Toxic

Structure (SMILES): Oc1ccc(CCCc2ccc(O)c(O)c2)cc1O
- MIC [1]: 16 µg/mL
- Activity (Cell membrane [2]): Non-Toxic

Structure (SMILES): Nc1ccc(C(=O)NCCc2ccc(O)c(O)c2)cc1
- fold change (FC) [3]: 4
- MIC [4]: 16 µg/mL
- MIC [5]: 64 µg/mL
- fold change (FC) [6]: 4
- MIC [7]: 0.06 µg/mL

Structure (SMILES): O=C(NCCc1ccc(O)c(O)c1)c1ccc(C(F)(F)F)cc1
- MIC [4]: 16 µg/mL
- MIC [5]: 64 µg/mL
- MIC [7]: 0.06 µg/mL

Structure (SMILES): Oc1ccc(CCCCCCCc2ccc(O)c(O)c2)cc1O
- Activity (Cell membrane [8]): Non-Toxic
- MIC [1]: 16 µg/mL
- inhibition [9]: Active

Structure (SMILES): O=C(NCCc1ccc(O)c(O)c1)c1ccc(Br)cc1
- MIC [4]: 16 µg/mL
- MIC [5]: 64 µg/mL
- MIC [7]: 0.06 µg/mL

Structure (SMILES): Oc1ccc(CCCCc2ccc(O)c(O)c2)cc1O
- MIC [1]: 16 µg/mL

Structure (SMILES): Oc1ccc(CCCCCCc2ccc(O)c(O)c2)cc1O
- MIC [1]: 16 µg/mL

Structure (SMILES): Oc1ccc(CCCCCc2ccc(O)c(O)c2)cc1O
- growth inhibition (GI) [10]: Toxic
- MIC [1]: 16 µg/mL
- inhibition [9]: Active
- Activity (Cell membrane [11]): Toxic

Structure (SMILES): Nc1ccccc1C(=O)NCCc1ccc(O)c(O)c1
- MIC [4]: 16 µg/mL
- MIC [5]: 64 µg/mL
- MIC [7]: 0.06 µg/mL

Structure (SMILES): Oc1ccc(CCCCc2cc(O)c(O)c(O)c2)cc1O
- MIC [1]: 16 µg/mL
- Activity (Cell membrane [2]): Non-Toxic
- Activity (Cell membrane [11]): Non-Toxic

Structure (SMILES): O=C(NCCc1ccc(O)c(O)c1)c1ccc(O)c(O)c1
- Activity (Cell membrane [8]): Non-Toxic
- MIC [4]: 16 µg/mL
- MIC [5]: 64 µg/mL
- Activity (Cell membrane [2]): Non-Toxic
- inhibition [9]: Active
- MIC [7]: 0.06 µg/mL

Structure (SMILES): Nc1cc(N)cc(C(=O)NCCc2ccc(O)c(O)c2)c1
- Activity (Cell membrane [8]): Non-Toxic
- MIC [4]: 16 µg/mL
- MIC [5]: 64 µg/mL
- inhibition [9]: Active
- MIC [7]: 0.06 µg/mL

Structure (SMILES): O=C(NCCc1ccc(O)c(O)c1)c1ccccc1O
- MIC [4]: 16 µg/mL
- MIC [5]: 64 µg/mL
- Activity (Cell membrane [2]): Non-Toxic
- MIC [7]: 0.06 µg/mL
- fold change (FC) [12]: 2

Structure (SMILES): Oc1ccc(CCCCc2cc3cccc4ccc5cccc2c5c43)cc1O
- MIC [1]: 16 µg/mL
- Activity (Cell membrane [13]): Non-Toxic

Structure (SMILES): Cc1ccc(C(=O)NCCc2ccc(O)c(O)c2)cc1
- MIC [14]: 64 µg/mL (≈ 236 µM)
- growth inhibition (GI) [10]: Toxic
- MIC [4]: 16 µg/mL
- MIC [5]: 64 µg/mL
- MIC [7]: 0.06 µg/mL

Structure (SMILES): Oc1ccc(CCCCc2ccc(Br)cc2)cc1O
- MIC [1]: 16 µg/mL

Structure (SMILES): Oc1ccc(CCCCc2ccccc2O)cc1O
- MIC [1]: 16 µg/mL
- Activity (Cell membrane [11]): Toxic

Structure (SMILES): O=C(NCCc1ccc(O)c(O)c1)c1cc(O)c(O)c(O)c1
- fold change (FC) [15]: 4
- fold change (FC) [3]: 4
- Activity (Cell membrane [8]): Non-Toxic
- MIC [4]: 16 µg/mL
- MIC [5]: 32 µg/mL
- fold change (FC) [6]: 4
- MIC [7]: 0.06 µg/mL
- fold change (FC) [12]: 2

Structure (SMILES): Oc1ccc(CCCCc2ccc(Cl)cc2)cc1O
- MIC [1]: 16 µg/mL
